# Results as given in ChEMBL document CHEMBL1126893, “Synthesis and CLOGP correlation of imidooxy anticonvulsants” (J Med Chem, 1993).
# Active and inactive are the calls of the source.
# Experiments:
# Mus musculus [1] = assay: Elevation of threshold for electroshock induced seizures in mice was measured by ip administration after 0.5 hr at the dose of 60 mg /kg; type: functional
# How it was run: (§1)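 Elevation of maximal (tonic extension) electroshock seizure threshold in male CF1 mice (23-34 g). Compound given ip as a 0.5% methylcellulose suspension at 60, 80 and 90 mg/kg, with testing at 0.5 h. Read-out is % elevation of threshold. TID20 is the dose raising the threshold by 20%.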
# Mus musculus [2] = assay: Elevation of threshold for electroshock induced seizures in mice was measured by ip administration after 0.5 hr at the dose of 80 mg /kg; type: functional; how it was run: as §1
# Mus musculus [3] = assay: Elevation of threshold for electroshock induced seizures in mice was measured by ip administration after 0.5 hr at the dose of 90 mg/kg; type: functional; settings: route intraperitoneal; how it was run: as §1
# Mus musculus [4] = organism: Mus musculus; assay: TID20 was measured by MES test in mice; type: functional; how it was run: as §1
# Mus musculus [5] = organism: Mus musculus; assay: Time of peak effect of activity of compound was measured by MES test in mice; type: functional
# How it was run: (§2)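 Phase II quantification in mice after ip dosing. ED50 (scMet or MES) measured at the time of peak effect. TD50 (rotorod neurologic deficit) measured at the time of peak neurologic deficit. Medians and 95% confidence limits by the Litchfield-Wilcoxon method. Protective index = TD50/ED50. Time of peak effect determined in the MES or scMet test.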
# Mus musculus [6] = organism: Mus musculus; assay: Time of peak effect of toxicity of compound was measured by MES test in mice; type: functional; how it was run: as §2
# Mus musculus [7] = assay: Elevation of threshold for electroshock induced seizures in mice was measured by po administration after 0.5 hr at the dose of 200 mg/kg; 1/8; type: functional
# How it was run: (§3)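 Maximal electroshock test in male CF1 mice (23-34 g). Compound given as a 0.5% methylcellulose suspension ip or po, with testing at 0.5 h after several doses. Endpoint is protection from tonic hind limb extension.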
# Mus musculus [8] = assay: Elevation of threshold for electroshock induced seizures in mice was measured by po administration after 0.5 hr at the dose of 300 mg/kg; 2/8; type: functional; how it was run: as §3
# Mus musculus [9] = assay: Elevation of threshold for electroshock induced seizures in mice was measured by po administration after 0.5 hr at the dose of 400 mg/kg; 2/5; type: functional; how it was run: as §3
# Mus musculus [10] = assay: Effective dose was measured in mouse by maximal electroshock method by ip administration; 100-122; type: functional; how it was run: as §2
# Mus musculus [11] = organism: Mus musculus; assay: ED50 value of compound was expressed as dose protecting 50% of mice from tonic hind limb extension; type: functional; settings: Hindlimb; how it was run: as §3
# Mus musculus [12] = organism: Mus musculus; assay: Protective index (TD50/ED50) value in MES test in mice; type: functional
# Mus musculus [13] = assay: Time of peak effect of activity of compound was measured by both MES and sc Met test in mice; type: functional; how it was run: as §2
# Mus musculus [14] = assay: Time of peak effect of toxicity of compound was measured by both MES and sc Met test in mice; type: functional; how it was run: as §2
# Rattus norvegicus = assay: Effective dose was measured in rat by subcutaneous pentylenetetrazole method by ip administration; NE= Not effective; type: functional, organism-based
# Mus musculus [15] = assay: Anticonvulsant activity was measured by maximal electroshock test on mice at 0.25 hr at the dose of 50 mg/kg; number of animals protected/number of animals tested, 0/4; type: functional
# Mus musculus [16] = assay: Anticonvulsant activity was measured by maximal electroshock test on mice at 0.50 hr at the dose of 50 mg/kg; number of animals protected/number of animals tested, 0/4; type: functional
# Mus musculus [17] = assay: Anticonvulsant activity was measured by rotarod toxicity test on mice at 30 min at the dose of 300 mg/kg; number of animals protected/number of animals tested, 0/4; type: functional
# Mus musculus [18] = assay: Anticonvulsant activity was measured by rotarod toxicity test on mice at 4 h at the dose of 300 mg/kg; number of animals protected/number of animals tested, 0/2; type: functional
# Mus musculus [19] = assay: Anticonvulsant activity was measured by rotarod toxicity test on mice at 4 hr at the dose of 50 mg/kg; number of animals protected/number of animals tested, number of animals protected/number of animals tested, 0/4; type: functional
# Mus musculus [20] = assay: Anticonvulsant activity was measured by subcutaneous pentylenetetrazole test on mice at 30 min at the dose of 100 mg/kg; number of animals protected/number of animals tested, 2/5; type: functional
# Mus musculus [21] = assay: Anticonvulsant activity was measured by subcutaneous pentylenetetrazole test on mice at 30 min at the dose of 300 mg/kg; number of animals protected/number of animals tested, 5/5; type: functional
# Mus musculus [22] = assay: Anticonvulsant activity was measured by rotarod toxicity test on mice at 30 min at the dose of 100 mg/kg; number of animals protected/number of animals tested, 0/8; type: functional
# Mus musculus [23] = assay: Anticonvulsant activity was measured by rotarod toxicity teston mice at 0.25 hr at the dose of 50 mg/kg; number of animals protected/number of animals tested, 0/4; type: functional
# Mus musculus [24] = assay: Anticonvulsant activity was measured by rotarod toxicity teston mice at 0.50 hr at the dose of 50 mg/kg; number of animals protected/number of animals tested, 0/4; type: functional
# Mus musculus [25] = assay: Anticonvulsant activity was measured by maximal electroshock test on mice at 30 min at the dose of 300 mg/kg; number of animals protected/number of animals tested, 1/1; type: functional
# Mus musculus [26] = assay: Anticonvulsant activity was measured by maximal electroshock test on mice at 4 hr at the dose of 300 mg/kg; number of animals protected/number of animals tested, 0/1; type: functional
# Mus musculus [27] = assay: Anticonvulsant activity was measured by rotarod toxicity test on mice at 4 hr at the dose of 100 mg/kg; number of animals protected/number of animals tested, 0/4; type: functional
# Mus musculus [28] = assay: Anticonvulsant activity was measured by maximal electroshock test on mice at 4 hr at the dose of 100 mg/kg; number of animals protected/number of animals tested, 0/3; type: functional
# Mus musculus [29] = assay: Anticonvulsant activity was measured by maximal electroshock test on mice at 4 hr at the dose of 50 mg/kg; number of animals protected/number of animals tested, 0/4; type: functional
# Mus musculus [30] = assay: Anticonvulsant activity was measured by rotarod toxicity test on mice at 2 hr at the dose of 50 mg/kg; number of animals protected/number of animals tested, 0/4; type: functional
# Mus musculus [31] = assay: Anticonvulsant activity was measured by subcutaneous pentylenetetrazole test on mice at 4 h at the dose of 300 mg/kg; number of animals protected/number of animals tested, 0/1; type: functional
# Mus musculus [32] = assay: Anticonvulsant activity was measured by subcutaneous pentylenetetrazole test on mice at 4 hr at the dose of 100 mg/kg; number of animals protected/number of animals tested, 0/1; type: functional
# Mus musculus [33] = assay: Anticonvulsant activity was measured by maximal electroshock test on mice at 2 hr at the dose of 50 mg/kg; number of animals protected/number of animals tested, 2/4; type: functional
# Mus musculus [34] = assay: Anticonvulsant activity was measured by maximal electroshock test on mice at 30 min at the dose of 100 mg/kg; number of animals protected/number of animals tested, 1/3; type: functional
smiles,measurement,setting,value
O=C1CC2(CCCC2)C(=O)N1OCc1ccccc1,Elevation of threshold,Mus musculus [1],14%
same,Elevation of threshold,Mus musculus [2],26%
same,Elevation of threshold,Mus musculus [3],28%
same,TID20,Mus musculus [4],71 mg/kg
same,TPE,Mus musculus [5],0.25
same,TPE,Mus musculus [6],4 toxicity
same,No. of mice protected/tested,Mus musculus [7],1
same,No. of mice protected/tested,Mus musculus [8],2
same,No. of mice protected/tested,Mus musculus [9],2
same,ED50,Mus musculus [10],111 mg/kg
same,ED50,Mus musculus [11],494 mg/kg
same,PI,Mus musculus [12],>4.5
O=C1NC(=O)C(c2ccccc2)(c2ccccc2)N1 [PHENYTOIN],TPE,Mus musculus [13],2 toxicity
same,TPE,Mus musculus [14],2
same,ED50,Rattus norvegicus,inactive
O=C1CC2(CCCC2)C(=O)N1OCc1ccccc1C(F)(F)F,Ratio,Mus musculus [15],0
same,Ratio,Mus musculus [16],0
same,Ratio,Mus musculus [17],0
same,Ratio,Mus musculus [18],0
same,Ratio,Mus musculus [19],0
same,Ratio,Mus musculus [20],2
same,Ratio,Mus musculus [21],5
same,Ratio,Mus musculus [22],0
same,Ratio,Mus musculus [23],0
same,Ratio,Mus musculus [24],0
same,Ratio,Mus musculus [25],1
same,Ratio,Mus musculus [26],0
same,Ratio,Mus musculus [27],0
same,Ratio,Mus musculus [28],0
same,Ratio,Mus musculus [29],0
same,Ratio,Mus musculus [30],0
same,Ratio,Mus musculus [31],0
same,Ratio,Mus musculus [32],0
same,Ratio,Mus musculus [33],2
same,Ratio,Mus musculus [34],1
